These results are taken from ChEMBL document CHEMBL1128310, “Antitumor imidazotetrazines. 32. Synthesis of novel imidazotetrazinones and related bicyclic heterocycles to probe the mode of action of the antitumor drug temozolomide” (J Med Chem, 1995).

Data set [1] concerns GM892A cell line. Put plainly: (§1) In vitro cytotoxicity against human lymphoblastoid cell (GM892 A). In kind it is functional, cell-based.
For data set [2], the system named is Raji. Put plainly: In vitro cytotoxicity against Raji cell line. The class given is functional, cell-based. The settings on record: Homo sapiens.
A short description of data set [3]: Ratio of cytotoxicity against Raji cells to that of GM892 A cells. The class given is functional.
Data set [4] deals with TLX-5. Put plainly: In vitro cytotoxicity against mouse TLX5 lymphoma cells. The class given is functional, cell-based. In outline:
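Mouse TLX5 lymphoma cells in exponential growth at 2×10^4 cells/mL in RPMI 1640 with 15% FCS, given drug in DMSO, triplicate wells per concentration, 72 h at 37 °C under 5% CO2. Electronic cell counting; percent of DMSO-control growth plotted and IC50 (μM) calculated.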

Data set [5] has as its system GM892A cell line. Described as §1. In kind it is functional, cell-based. In outline: (§2)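 Mer⁻ GM892A cells in RPMI 1640 with 10% FCS and 1% L-glutamine, seeded at 0.8×10^5 cells/mL and exposed to a range of concentrations in DMSO (≤0.5%) for 72 h. At least three populations per concentration; duplicate cell counts after subtracting the seed number. Growth compared with solvent controls and IC50 (μM) derived.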
The source holds these as a separate data set.

Data set [6] can be described thus: Mean rate constant for the hydrolysis of compound in buffers at pH 7.4, at 37 degrees Celsius in incubation mixture - 5'-GMP/5'-CMP (1:1). The settings on record: buffer. The class given is ADME. In outline: (§3)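 Compound incubated at 37 °C in 0.1 M phosphate or 0.1 M sodium cacodylate buffer (pH 7.4 or 6.5) with homopolymer oligonucleotide or GMP/CMP, as equimolar nucleotide bases or 10-fold molar excess of bases. Parent peak followed by HPLC for about three half-lives. Pseudo-first-order k from log(peak area) versus time, at least 10 points per run, averaged over replicate runs.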

Data set [7] in a line: Half life for the hydrolysis of compound in buffers at pH 6.5, at 37 degrees Celsius in incubation mixture - d(A)-d(T) (10:1). The class given is ADME. The procedure, abridged:
(§4)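 Compound incubated at 37 °C in 0.1 M phosphate or 0.1 M sodium cacodylate buffer (pH 7.4 or 6.5) with homopolymer oligonucleotide or GMP/CMP, as equimolar nucleotide bases or 10-fold molar excess of bases. Loss of parent was followed by HPLC (0.5% acetic acid in water/methanol 70:30) over about three half-lives. Pseudo-first-order k from log peak area versus time; t1/2 = 0.693/mean k.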

The nature of data set [8]: Half life for the hydrolysis of compound in buffers at pH 6.5, at 37 degrees Celsius in incubation mixture - d(G)-d(C) (10:1). In kind it is ADME. The procedure, abridged: as §4
A short description of data set [9]: Mean rate constant for the hydrolysis of compound in buffers at pH 7.4, at 37 degrees Celsius in incubation mixture - d(G)-d(C) (1:1). In kind it is ADME. The settings on record: buffer. The procedure, abridged:
as §3

Data set [10] can be described thus: Half life for the hydrolysis of compound in buffers at pH 7.4, at 37 degrees Centigrade in incubation mixture - d(G)-d(C) (10:1). The class given is ADME. The procedure, abridged:
as §4

Data set [11] can be described thus: Half life for the hydrolysis of compound in buffers at pH 7.4, at 37 degrees Celsius in incubation mixture - d(A)-d(T) (10:1). To be noted: buffer with d(A)-d(T) (10:1).
Data set [12] is described as follows: Mean rate constant for the hydrolysis of compound in buffers at pH 7.4, at 37 degrees Celsius in incubation mixture - d(A)-d(T) (1:1). In kind it is ADME. To be noted: buffer. The procedure, abridged:
as §3

A short description of data set [13]: Mean rate constant for the hydrolysis of compound in buffers at pH 7.4 at 37 degrees Centigrade in incubation mixture - d(A)-d(T) (10:!). In kind it is ADME. The settings on record: buffer. The procedure, abridged: as §3
The nature of data set [14]: Half life for the hydrolysis of compound in buffers at pH 7.4, at 37 degrees Celsius in incubation mixture - d(A)-d(T) (1:1). The class given is ADME. To be noted: buffer with d(A)-d(T) (1:1). In outline: as §4
Data set [15] is described as follows: Half life for the hydrolysis of compound in buffers at pH 7.4 at 37 degrees Celsius in incubation mixture - d(A)-d(T) (10:!). In kind it is ADME. The settings on record: buffer with d(A)-d(T) (10:1). The procedure, abridged: as §4
A short description of data set [16]: Half life for the hydrolysis of compound in buffers at pH 7.4, at 37 degrees Centigrade in incubation mixture - 5'-GMP/5'-CMP (1:1). The class given is ADME. The settings on record: buffer with 5'-GMP/5'-CMP (1:1). In outline: as §4
A short description of data set [17]: Half life for the hydrolysis of compound in buffers at pH 7.4, at 37 degrees Celsius in incubation mixture - d(G)-d(C) (1:1). In kind it is ADME. To be noted: buffer with d(G)-d(C) (1:1). The procedure, abridged: as §4
The subject of data set [18] is GM892A cell line. As to the kind of experiment: In vitro cytotoxicity against human lymphoblastoid cell line (GM892 A). In kind it is functional, cell-based. In outline: as §2
The nature of data set [19]: Mean rate constant for the hydrolysis of compound in buffers at pH 7.4, at 37 degrees Celsius in incubation mixture - d(A)-d(T) (10:1). The settings on record: buffer.
Data set [20] has as its system GM892A cell line. As to the kind of experiment: In vitro cytotoxicity against human lymphoblast cell line (GM892 A). The class given is functional, cell-based. In outline: as §2

Molecules are shown by their SMILES. A value given as a limit tells only on which side of the number the result lay.

As a reminder, the IC50 is the concentration at which inhibition is half-maximal. A low value points to inhibition by little substance. Turning to `CN(N=O)C(N)=O.Cl.Cl.Cl`, the IC50 in data set [1] turned out to be 35 µM; in data set [2], 259 µM. In [3], the Ratio came out at 7.4.
In turn, `Nc1nc(O)cc(-c2ccc(NC(=O)c3ncn4c(=O)n(CCCl)nnc34)cc2)n1` registered an IC50 in data set [4] of 25 µM.
Still for that read-out and setting: the figure for `NC(=O)c1cccc2c(=O)n(-c3ccccc3)nnc12` is greater than 500 µM.
As to `Cn1nnc2c(C(N)=O)cnn2c1=O`, the results for the IC50 in data set [1] and in data set [2] were 5.3 µM and 270 µM, respectively. In addition, in [3], the Ratio came out at 51.
Turning to `CNC(=O)c1nnc2c(O)n(C)nnc1-2`, the IC50 in data set [1] and in data set [2] was greater than 500 µM throughout.
The compound `Cn1nnc2c(C(N)=O)cccc2c1=O` showed an IC50 in data set [4] greater than 500 µM.
`NC(=O)c1ccc2c(=O)n(CCCl)nnc2c1`: the IC50 in data set [4] came out at 350 µM.
Turning to `O=C(O)c1ncn2c(=O)n(CCCl)nnc12`, the IC50 in [4] came to 15.8 µM.
In the case of `Cn1nnc2c(C(=O)NCCCN(CCCN)CCCCN)ncn2c1=O`, the IC50 in [1] and in [2] was greater than 500 µM each time.
Turning to `NC(=O)c1ccc2c(=O)n(-c3ccccc3)nnc2c1`, the IC50 in data set [4] is 140 µM.
For `CCn1nnc2cc(C(N)=O)ccc2c1=O`, 108 µM corresponded to half-maximal inhibition in data set [4] (IC50).
In data set [4], `Cn1nnc2cc(C(N)=O)ccc2c1=O` had an IC50 of 380 µM.
Consider `NC(=O)c1cccc2c(=O)n(CCCl)nnc12`, for which half-maximal inhibition in data set [4] (IC50) was put at 225 µM.
In [4], `NC(=O)c1ccc(NC(=O)c2ncn3c(=O)n(CCCl)nnc23)cc1` gave an IC50 of 37 µM.
`NC(=O)c1ccccc1NC(=O)c1ncn2c(=O)n(CCCl)nnc12` returned an IC50 in [4] of 13 µM.
`NC(=O)Cn1nnc2c(C(N)=O)cccc2c1=O` had an IC50 in [4] greater than 500 µM.
The compound `NC(=O)c1cccc2c(O)nnnc12` returned an IC50 in data set [4] of 400 µM.
On the same count and under the same terms, the figure for `NC(=O)c1cccc(NC(=O)c2ncn3c(=O)n(CCCl)nnc23)c1` is 35 µM.
In data set [4], `NC(=O)c1ccc(NC(=O)c2ncn3c(=O)n(CCCl)nnc23)c(C(N)=O)c1` showed an IC50 of 375 µM.
Regarding `CCn1nnc2c(C(N)=O)ncn2c1=O`, the figures for the IC50 in [1] and in [2] were 180 µM and 435 µM, respectively. In data set [3], the Ratio was found to be 2.4.
Regarding `CCn1nnc2c(C(N)=O)cccc2c1=O`, half-maximal inhibition in data set [4] (IC50) was put at 325 µM.
The compound `O=C(Nc1ccccc1)c1ncn2c(=O)n(CCCl)nnc12` showed an IC50 in data set [4] of 1.25 µM.
As for `CN(C)/N=N/c1[nH]cnc1C(N)=O` [DACARBAZINE], the figures for the IC50 in data set [2] and in data set [5] were 128 µM and 14 µM, respectively. Further, in [3], the Ratio was determined as 9.
What is called half-life is how long it takes for the measured level to halve. Consider `NC(=O)c1ncn2c(=O)n(CCCl)nnc12` [MITOZOLOMIDE], for which the Mean rate constant in data set [6] is 0.00979 min⁻¹; in [9], 0.0094 min⁻¹; in data set [12], 0.00915 min⁻¹; in data set [13], 0.0122 min⁻¹; in data set [19], 0.00932 min⁻¹. Besides, the T1/2 in data set [7] (buffer) was 5.777 h; in [8] (buffer), 5.747 h; in data set [10] (buffer), 0.947 h. Moreover, the half-life was found to be 7.45 h in data set [7] (buffer with d(A)-d(T) (10:1)); 7.5 h in [8] (buffer with d(G)-d(C) (10:1)); 1.27 h in data set [10] (buffer with d(G)-d(C) (10:1)); 1.24 h in data set [11]; 1.26 h in data set [14]; 0.947 h in [15]. Moreover, the half-life came to 1.18 h in data set [16] and 1.22 h in data set [17]. Moreover, the IC50 in [2] turned out to be 39 µM; in data set [4] it was 2.5 µM; in data set [18] it was 4.8 µM. In addition, the Ratio in data set [3] is reported as 8.1.
As to `Cn1nnc2c(C(N)=O)ncn2c1=O` [TEMOZOLOMIDE], the IC50 in data set [2] amounted to 175 µM; in data set [4], 5 µM; in [20], 7.6 µM. Moreover, the Ratio in data set [3] was 23.
